Measured values gathered from unrelated publications.
OSBP: Oxysterol-binding protein 1 (OSBP, Homo sapiens, UniProt P22059)
CDK4 with cyclin D1: Cyclin-dependent kinase 4, with cyclin D1 (CDK4, Homo sapiens, UniProt P11802)
SLC22A8: Organic anion transporter 3 (SLC22A8, Homo sapiens, UniProt Q8TCC7)

`CSC[C@H]1O[C@@H](n2cnc3c(N)ncnc32)[C@H](O)[C@@H]1O` has a Kd of 150 µM (tapT (Escherichia coli, UniProt Q47319); binding, ITC).
The Kd of `Nc1nc2c(ncn2[C@@H]2O[C@H](COP(=O)(O)OP(=O)(O)OP(=O)(O)O)[C@@H](O)[C@H]2O)c(=O)[nH]1` is reported as 0.118 µM (GTPase KRas (KRAS, Homo sapiens, UniProt P01116, Q61H); binding).
`CCOc1ccc(C(=O)CC(SCc2ccc(OC)cc2)C(=O)O)cc1` (centres unmarked) gave a Ki of 549 µM (OSBP; ligand displacement, FP).
For `CN(C)C(=O)c1cc2cnc(Nc3cc(C(=O)O)cc(-c4cccc5c(=O)cc(N6CCOCC6)oc45)c3)nc2n1C1CCCC1`, the IC50 was over 10 µM (CDK4 with cyclin D1; enzyme activity, inhibitor, radiometric).
`CCOc1ccc(C(=O)CC(SCc2ccc(Br)cc2)C(=O)O)cc1` (centres unmarked) gave a Ki of 459 µM (OSBP; ligand displacement, FP).
With `CN(C)C(=O)c1cc2cnc(Nc3cc(C(F)(F)F)c(-c4ccc5c(=O)cc(N6CCOCC6)oc5c4)cn3)nc2n1C1CCCC1` the IC50 was over 10 µM (CDK4 with cyclin D1; enzyme activity, inhibitor, radiometric).
The Ki of `C=CC(=O)N1C[C@H](Nc2ncnc3[nH]ccc23)CC[C@@H]1C` is reported as 41 µM (SLC22A8; transporter uptake, inhibitor; HEK293; pH 7.4).
`CN(C)C(=O)c1cc2cnc(Nc3ccc(C(=O)NCCCCCCOc4cccc5c4C(=O)N(C4CCC(=O)NC4=O)C5=O)cc3)nc2n1C1CCCC1` (centres unmarked) gave a Kd of under 0.2 µM (Cyclin-dependent kinase 4 (CDK4, Homo sapiens, UniProt P11802); binding, competition with immobilised ligand).
`CN(C)C(=O)c1cc2cnc(Nc3cccc(-c4cccc5c(=O)cc(N6CCOCC6)oc45)c3)nc2n1C1CCCC1` gave an IC50 of 0.336 µM (CDK4 with cyclin D1; enzyme activity, inhibitor, radiometric).
`CCOc1ccc(C(=O)CC(SCc2ccc(Cl)cc2)C(=O)OC)cc1` (centres unmarked) gave a Ki of over 1000 µM (OSBP; ligand displacement, FP).
For `O=C(O)c1ccc2nc(-c3cc(Cl)cc(Cl)c3)oc2c1`, the Ki was 2.36 µM (SLC22A8; transporter uptake, inhibitor; HEK293; pH 7.4).
`C[S+](CC[C@H](N)C(=O)O)C[C@H]1O[C@@H](n2cnc3c(N)ncnc32)[C@H](O)[C@@H]1O` (some centres unmarked) gave a Kd of 590 µM (tapT (Escherichia coli, UniProt Q47319, D137A); binding, ITC).
The IC50 of `CN(C)C(=O)c1cc2cnc(Nc3cc(C(=O)O)cc(-c4ccc5c(=O)cc(N6CCOCC6)oc5c4)c3)nc2n1C1CCCC1` is reported as 7.85 µM (CDK4 with cyclin D1; enzyme activity, inhibitor, radiometric).
`CCOc1ccc(C(=O)CC(SCc2ccccc2)C(=O)O)cc1` (centres unmarked) gave a Ki of over 1000 µM (OSBP; ligand displacement, FP).
